Test results published in ChEMBL document CHEMBL1806473, “Structure-based optimization of click-based histone deacetylase inhibitors” (Eur J Med Chem, 2011).

Columns and labels:
CCRF-CEM [1] = assay: Antiproliferative activity against human CCRF-CEM cells by SRB assay; type: functional
How it was run: (§1)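 Tested in the NCI in vitro human tumor cell line screen, run by the National Cancer Institute. Each compound was given at five concentrations (100, 10, 1.0, 0.1 and 0.01 μM). GI50 is the drug concentration that reduces growth of treated cells to half that of control cells during drug incubation, judged from the SRB signal.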

K562 [2] = assay: Antiproliferative activity against human K562 cells by SRB assay; type: functional; how it was run: as §1
SR = assay: Antiproliferative activity against human SR cells by SRB assay; type: functional
How it was run: (§2)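 Cell growth was tested in the NIH in vitro disease-oriented human tumor cell line screen, which NCI ran for these compounds. Compounds were tested at five concentrations (100, 10, 1.0, 0.1 and 0.01 μM), and growth was read by SRB signal. GI50 is the drug concentration that reduces growth of treated cells to half that of control cells during drug incubation.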

EKVX = assay: Antiproliferative activity against human EKVX cells by SRB assay; type: functional; how it was run: as §1
HOP-92 [3] = assay: Antiproliferative activity against human HOP92 cells by SRB assay; type: functional; how it was run: as §1
NCI-H226 [4] = assay: Antiproliferative activity against human NCI-H226 cells by SRB assay; type: functional; how it was run: as §1
NCI-H23 [5] = assay: Antiproliferative activity against human NCI-H23 cells by SRB assay; type: functional; how it was run: as §1
NCI-H460 [6] = assay: Antiproliferative activity against human NCI-H460 cells by SRB assay; type: functional; how it was run: as §1
NCI-H522 = assay: Antiproliferative activity against human NCI-H522 cells by SRB assay; type: functional; how it was run: as §1
COLO 205 = assay: Antiproliferative activity against human COLO205 cells by SRB assay; type: functional; how it was run: as §1
HCT-116 = assay: Antiproliferative activity against human HCT116 cells by SRB assay; type: functional; how it was run: as §1
HCT-15 = assay: Antiproliferative activity against human HCT15 cells by SRB assay; type: functional; how it was run: as §1
HT-29 = assay: Antiproliferative activity against human HT-29 cells by SRB assay; type: functional; how it was run: as §1
SW-620 [7] = assay: Antiproliferative activity against human SW620 cells by SRB assay; type: functional; how it was run: as §2
SF-295 = assay: Antiproliferative activity against human SF295 cells by SRB assay; type: functional; how it was run: as §1
SNB-19 = assay: Antiproliferative activity against human SNB19 cells by SRB assay; type: functional; how it was run: as §1
U-251 = assay: Antiproliferative activity against human U251 cells by SRB assay; type: functional; how it was run: as §2
LOX IMVI [8] = assay: Antiproliferative activity against human LOXIMVI cells by SRB assay; type: functional; how it was run: as §1
M14 [9] = assay: Antiproliferative activity against human M14 cells by SRB assay; type: functional; how it was run: as §1
SK-MEL-2 = assay: Antiproliferative activity against human SK-MEL-2 cells by SRB assay; type: functional; how it was run: as §1
SK-MEL-28 [10] = assay: Antiproliferative activity against human SK-MEL-28 cells by SRB assay; type: functional; how it was run: as §1
UACC-257 = assay: Antiproliferative activity against human UACC257 cells by SRB assay; type: functional; how it was run: as §2
IGROV-1 [11] = assay: Antiproliferative activity against human IGROV1 cells by SRB assay; type: functional; how it was run: as §1
OVCAR-3 = assay: Antiproliferative activity against human OVCAR3 cells by SRB assay; type: functional; how it was run: as §1
OVCAR-4 [12] = assay: Antiproliferative activity against human OVCAR4 cells by SRB assay; type: functional; how it was run: as §1
OVCAR-8 [13] = assay: Antiproliferative activity against human OVCAR8 cells by SRB assay; type: functional; how it was run: as §1
RXF 393 = assay: Antiproliferative activity against human RXF393 cells by SRB assay; type: functional; how it was run: as §1
TK-10 = assay: Antiproliferative activity against human TK10 cells by SRB assay; type: functional; how it was run: as §2
UO-31 = assay: Antiproliferative activity against human UO31 cells by SRB assay; type: functional; how it was run: as §2
DU-145 = assay: Antiproliferative activity against human DU145 cells by SRB assay; type: functional; how it was run: as §1
MCF7 [14] = assay: Antiproliferative activity against human MCF7 cells by SRB assay; type: functional; how it was run: as §1
MDA-MB-231 = assay: Antiproliferative activity against human MDA-MB-231 cells by SRB assay; type: functional; how it was run: as §1
[15] = Antiproliferative activity against human Hs 578T cells by SRB assay; type: functional; how it was run: as §1
T47D [16] = assay: Antiproliferative activity against human T47D cells by SRB assay; type: functional; how it was run: as §2
CCRF-CEM [17] = assay: Cytotoxicity against human CCRF-CEM cells; type: cell-based
HL-60(TB) = assay: Cytotoxicity against human HL-60(TB) cells; type: cell-based
K562 [18] = assay: Cytotoxicity against human K562 cells; type: cell-based
MOLT-4 = assay: Cytotoxicity against human MOLT4 cells; type: cell-based
HOP-92 [19] = assay: Cytotoxicity against human HOP92 cells; type: cell-based
NCI-H226 [20] = assay: Cytotoxicity against human NCI-H226 cells; type: cell-based
NCI-H23 [21] = assay: Cytotoxicity against human NCI-H23 cells; type: cell-based
NCI-H322M = assay: Cytotoxicity against human NCI-H322M cells; type: cell-based
NCI-H460 [22] = assay: Cytotoxicity against human NCI-H460 cells; type: cell-based
KM12 = assay: Cytotoxicity against human KM12 cells; type: cell-based
SW-620 [23] = assay: Cytotoxicity against human SW620 cells; type: cell-based
How it was run: (§3)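 Screened by NCI in its in vitro disease-oriented human tumour cell line panel. Compounds tested at five concentrations (100, 10, 1.0, 0.1 and 0.01 μM). Growth read by sulforhodamine B (SRB) signal. GI50 is the concentration reducing growth of treated cells to half that of control cells during the drug incubation.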

LOX IMVI [24] = assay: Cytotoxicity against human LOXIMVI cells; type: cell-based
M14 [25] = assay: Cytotoxicity against human M14 cells; type: cell-based
MDA-MB-435 = assay: Cytotoxicity against human MDA-MB-435 cells; type: cell-based
SK-MEL-28 [26] = assay: Cytotoxicity against human SK-MEL-28 cells; type: cell-based
SK-MEL-5 = assay: Cytotoxicity against human SK-MEL-5 cells; type: cell-based
UACC-62 = assay: Cytotoxicity against human UACC62 cells; type: cell-based; how it was run: as §3
IGROV-1 [27] = assay: Cytotoxicity against human IGROV1 cells; type: cell-based
OVCAR-4 [28] = assay: Cytotoxicity against human OVCAR4 cells; type: cell-based
OVCAR-8 [29] = assay: Cytotoxicity against human OVCAR8 cells; type: cell-based
SK-OV-3 = assay: Cytotoxicity against human SKOV3 cells; type: cell-based
786-0 = assay: Cytotoxicity against human 786-0 cells; type: cell-based
A498 = assay: Cytotoxicity against human A498 cells; type: cell-based
ACHN = assay: Cytotoxicity against human ACHN cells; type: cell-based
CAKI-1 = assay: Cytotoxicity against human Caki1 cells; type: cell-based
SN12C = assay: Cytotoxicity against human SN12C cells; type: cell-based; how it was run: as §3
PC-3 = assay: Cytotoxicity against human PC3 cells; type: cell-based
MCF7 [30] = assay: Cytotoxicity against human MCF7 cells; type: cell-based
[31] = Cytotoxicity against human Hs 578T cells; type: cell-based
BT-549 = assay: Cytotoxicity against human BT549 cells; type: cell-based
T47D [32] = assay: Cytotoxicity against human T47D cells; type: cell-based; how it was run: as §3

CC(/C=C/c1ccccc1)n1cc(/C=C/C(=O)NO)nn1 (stereo not given)
GI50 (CCRF-CEM [1]): 442 nM | GI50 (K562 [2]): 355 nM | GI50 (SR): 385 nM | GI50 (EKVX): 2090 nM | GI50 (HOP-92 [3]): 677 nM | GI50 (NCI-H226 [4]): 2350 nM | GI50 (NCI-H23 [5]): 1250 nM | GI50 (NCI-H460 [6]): 612 nM | GI50 (NCI-H522): 173 nM | GI50 (COLO 205): 469 nM | GI50 (HCT-116): 341 nM | GI50 (HCT-15): 2090 nM | GI50 (HT-29): 325 nM | GI50 (SW-620 [7]): 383 nM | GI50 (SF-295): 1060 nM | GI50 (SNB-19): 1870 nM | GI50 (U-251): 777 nM | GI50 (LOX IMVI [8]): 438 nM | GI50 (M14 [9]): 777 nM | GI50 (SK-MEL-2): 614 nM | GI50 (SK-MEL-28 [10]): 819 nM | GI50 (UACC-257): 1350 nM | GI50 (IGROV-1 [11]): 564 nM | GI50 (OVCAR-3): 1130 nM | GI50 (OVCAR-4 [12]): 636 nM | GI50 (OVCAR-8 [13]): 232 nM | GI50 (RXF 393): 1410 nM | GI50 (TK-10): 582 nM | GI50 (UO-31): 549 nM | GI50 (DU-145): 803 nM | GI50 (MCF7 [14]): 1160 nM | GI50 (MDA-MB-231): 1380 nM | GI50 [15]: 692 nM | GI50 (T47D [16]): 667 nM | LC50 (CCRF-CEM [17]): > 100000 nM | LC50 (HL-60(TB)): > 100000 nM | LC50 (K562 [18]): > 100000 nM | LC50 (MOLT-4): > 100000 nM | LC50 (HOP-92 [19]): 7530 nM | LC50 (NCI-H226 [20]): 71400 nM | LC50 (NCI-H23 [21]): 6610 nM | LC50 (NCI-H322M): > 100000 nM | LC50 (NCI-H460 [22]): 42700 nM | LC50 (KM12): 6820 nM | LC50 (SW-620 [23]): 5150 nM | LC50 (LOX IMVI [24]): 4120 nM | LC50 (M14 [25]): 9080 nM | LC50 (MDA-MB-435): 30800 nM | LC50 (SK-MEL-28 [26]): 24500 nM | LC50 (SK-MEL-5): 4520 nM | LC50 (UACC-62): 7990 nM | LC50 (IGROV-1 [27]): 5740 nM | LC50 (OVCAR-4 [28]): 18300 nM | LC50 (OVCAR-8 [29]): 6910 nM | LC50 (SK-OV-3): 21800 nM | LC50 (786-0): 9030 nM | LC50 (A498): 4830 nM | LC50 (ACHN): 5860 nM | LC50 (CAKI-1): 34700 nM | LC50 (SN12C): > 100000 nM | LC50 (PC-3): > 100000 nM | LC50 (MCF7 [30]): > 100000 nM | LC50 [31]: > 100000 nM | LC50 (BT-549): > 100000 nM | LC50 (T47D [32]): 7630 nM
